# Measurements pooled from the literature.
# Protocols differ between the studies behind these lines.
# Target: Glycogen synthase kinase-3 alpha (GSK3A, Homo sapiens, UniProt P49840)
SMILES,effect on,method,concentration,remaining binding [%]
COc1cnc(Nc2cccc(S(N)(=O)=O)c2)nc1N1CCN(c2ccccc2)C(=O)C1,binding,competition with immobilised ligand,1 µM,90
CC(C)(O)c1cncc(-c2nc3ccc(F)cc3n2C2CC2)c1,cell-free assay,competition with immobilised ligand,1 µM,100
O=C(c1ccc(Nc2ncc(Cl)c(-c3ccc(Cl)s3)n2)cc1)N1CCC(N2CCCC2)CC1,binding,competition with immobilised ligand,1 µM,22
O=C(Nc1c[nH]nc1C(=O)NC1CCNCC1)c1cc(F)cc(F)c1,binding,competition with immobilised ligand,1 µM,14
c1cncc(-c2cccc(Nc3nccc(NC4CCCCC4)n3)c2)c1,binding,competition with immobilised ligand,10 µM,65
FC(F)(F)Oc1cccc(-c2cnc3ccc(-c4ccncc4)nn23)c1,cell-free assay,competition with immobilised ligand,5 µM,44
Cc1cnn2ncc(-c3ccnc(N(C)C)n3)c2c1,binding,,1 µM,96
O=C(NCc1ncc(C(F)(F)F)cc1Cl)c1ccc2c(c1)C1(CCS(=O)(=O)CC1)[C@H](C1CC1)N2S(=O)(=O)c1ccc(F)cc1,cell-free assay,competition with immobilised ligand,1 µM,100
O=C(NCCCN1CCOCC1)c1ccc(Nc2ncc(Cl)c(-c3ccc(Cl)s3)n2)cc1,binding,competition with immobilised ligand,1 µM,43
CNC(=O)[C@@H]1CC[C@@H](n2c(-c3ccc4cnccc4c3)nc3ccc(C(=O)NCc4cccc(C(N)=O)c4)cc32)C1,binding,competition with immobilised ligand,1 µM,85
O=C(c1ccc(Nc2nccc(-c3cc4ccccc4s3)n2)cc1)N1CCC(N2CCCC2)CC1,binding,competition with immobilised ligand,1 µM,82
N[C@H]1CCN(c2nccc(-c3cnn4ncccc34)n2)C1,binding,,1 µM,86
Cn1nc(C(=O)NCc2ccc(C(=O)O)cc2)cc1-c1ccc2[nH]ccc2c1,cell-free assay,competition with immobilised ligand,0.1 µM,61
F[C@@H]1CCN(c2nccc(-c3cnn4ncccc34)n2)C1,binding,,1 µM,100
C[C@H](NC(=O)c1cnc2n1[C@](C)(Cc1ccc(C#N)cc1)C(=O)N2c1cc(Cl)c(F)c(Cl)c1)C(=O)NC1(c2ccccn2)CC1,cell-free assay,competition with immobilised ligand,1 µM,100
CN(C)c1ncc(F)c(-c2cnn3ncccc23)n1,binding,,1 µM,82
CN1CCN(c2cnc3c(C4CCN(C(=O)c5ccc(OC(F)(F)F)cc5N)CC4)ncnc3c2)CC1,cell-free assay,competition with immobilised ligand,1 µM,100
C[C@@H]1CCN(c2nccc(-c3cnn4ncccc34)n2)C1,binding,,1 µM,80
COc1ccc2c(c1)O[C@@H](c1ccc(OC)c(OC)c1)C[C@H]2NC(=O)C1(c2ccc3c(c2)OC(F)(F)O3)CC1,cell-free assay,competition with immobilised ligand,1 µM,100
C[C@@H](c1ccc(-n2cnc3c(N)ncnc32)cc1)N1CCc2nn(C)c(Cc3ccccc3)c2C1=O,binding,competition with immobilised ligand,0.1 µM,72
